ChEMBL document CHEMBL1155412, “Novel powerful water-soluble lipid immunoadjuvants inducing mouse dendritic cell maturation and B cell proliferation using TLR2 pathway” (Bioorg Med Chem Lett, 2010)
Calls of active or inactive are those of the source. The rule behind the calls is not given here.

Assays:
[1] = target: Toll-like receptor 2 (Mus musculus) (UniProt Q9QUN7); test: Induction of TLR2-mediated mouse spleen B cells proliferation assessed as [3H]thymidin uptake at 0.16 ug/ml after 72 hrs in the presence of antagonist anti-TLR2 antibody treated 25 mins after anti-TLR2 antibody challenge; format: functional, tissue-based
[2] = target: Toll-like receptor 2 (Mus musculus) (UniProt Q9QUN7); test: Induction of TLR2-mediated mouse spleen B cells proliferation assessed as [3H]thymidin uptake at 0.02 ug/ml after 72 hrs
Method in brief: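 Purified mouse spleen B cells cultured with analogs at indicated concentrations for 72 h; proliferation by [3H]-thymidine uptake. Stimulation index = mean cpm stimulated / mean cpm unstimulated; mean SI ± SD of three independent experiments, each in triplicate.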

[3] = target: Toll-like receptor 2 (Mus musculus) (UniProt Q9QUN7); test: Induction of TLR2-mediated mouse D1 dendritic cells maturation assessed as expression of CD54 and CD86 activation markers at 0.5 ug/ml to 5 ug/ml after 24 hrs by flow cytometry in the presence of polymyxin B; format: cell-based
[4] = target: Toll-like receptor 2 (Mus musculus) (UniProt Q9QUN7); test: Induction of TLR2-mediated mouse D1 dendritic cells maturation assessed as expression of CD54 and CD86 activation markers at 0.5 ug/ml after 24 hrs by flow cytometry in the presence of antagonist anti-TLR2 antibody treated 25 mins after anti-TLR2 antibody challenge

Chain of Toll-like receptor 2 (Mus musculus) (Q9QUN7 whole entry): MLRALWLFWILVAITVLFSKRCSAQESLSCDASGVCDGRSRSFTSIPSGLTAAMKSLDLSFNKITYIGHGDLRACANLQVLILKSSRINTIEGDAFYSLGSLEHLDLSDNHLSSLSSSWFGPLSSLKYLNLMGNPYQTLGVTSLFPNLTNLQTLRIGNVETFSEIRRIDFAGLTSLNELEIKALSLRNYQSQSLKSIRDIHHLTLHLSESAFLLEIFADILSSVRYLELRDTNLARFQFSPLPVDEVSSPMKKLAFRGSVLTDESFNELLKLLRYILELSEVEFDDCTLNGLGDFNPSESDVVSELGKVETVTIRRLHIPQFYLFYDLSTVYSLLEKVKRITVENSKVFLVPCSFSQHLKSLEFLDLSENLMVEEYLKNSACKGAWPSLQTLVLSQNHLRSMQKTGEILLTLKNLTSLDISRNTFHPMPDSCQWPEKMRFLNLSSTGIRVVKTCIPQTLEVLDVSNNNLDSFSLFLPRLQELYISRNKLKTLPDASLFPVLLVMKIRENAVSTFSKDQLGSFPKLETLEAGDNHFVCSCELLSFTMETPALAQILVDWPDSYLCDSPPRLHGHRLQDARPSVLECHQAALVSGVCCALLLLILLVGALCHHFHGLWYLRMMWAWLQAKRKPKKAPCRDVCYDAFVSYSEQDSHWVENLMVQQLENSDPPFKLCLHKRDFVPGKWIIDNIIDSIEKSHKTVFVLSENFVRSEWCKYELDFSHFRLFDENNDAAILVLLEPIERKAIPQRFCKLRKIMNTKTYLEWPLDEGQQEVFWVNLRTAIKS

With `CCCCCCCCCCCCCCCC(=O)OC[C@H](CSC[C@H](N)C(=O)N[C@@H](C)C(=O)NCC(=O)NCCSSCCNC(=O)CNC(=O)OCCOCCOCCOCCOCCOCCOCCOCCOCCOCCOCCOCCOCCOCCOCCOCCOCCOCCOCCOCCOCCOCCOCCOCCOCCOCCOCCOCCOCCOCCOCCOCCOCCOCCOCCOCCOCCOCCOCCOCCOCCOCCOCCOCCO)OC(=O)CCCCCCCCCCCCCCC` the Activity [1] was “inactive”, the Activity [2] was “Active” and the Activity [3] was “Active”. The Activity [4] was “inactive”.

For `CCCCCCCCCCCCCCCC(=O)OC[C@H](CSC[C@H](N)C(=O)N[C@@H](C)C(=O)NCC(=O)NCCOCCOCCOCCOCCOCCOCCOCCOCCOCCOCCOCCOCCOCCOCCOCCOCCOCCOCCOCCOCCOCCOCCOCCOCCOCCOCCOCCOCCOCCOCCOCCOCCOCCOCCOCCOCCOCCOCCOCCOCCOCCOCCOCCOCCOC)OC(=O)CCCCCCCCCCCCCCC`, the Activity [1] was “inactive”, the Activity [2] was “Active” and the Activity [3] was “Active”. The Activity [4] was “inactive”.

In the case of `CCCCCCCCCCCCCCCC(=O)OC[C@H](CSC[C@H](NC(=O)COCCOCCOCCOCCOCCOCCOCCOCCOCCOCCOCCOCCOCCOCCOCCOCCOCCOCCOCCOCCOCCOCCOCCOCCOCCOCCOCCOCCOCCOCCOCCOCCOCCOCCOCCOCCOCCOCCOCCOCCOCCOCCOCCOCCOC)C(=O)N[C@@H](C)C(=O)NCC(=O)O)OC(=O)CCCCCCCCCCCCCCC`, the Activity [1] is reported as “inactive”, the Activity [2] is reported as “Active” and the Activity [3] is reported as “Active”. The Activity [4] was “inactive”.

With `CCCCCCCCCCCCCCCC(=O)N[C@@H](CSC[C@@H](COC(=O)CCCCCCCCCCCCCCC)OC(=O)CCCCCCCCCCCCCCC)C(=O)N[C@@H](C)C(=O)NCC(=O)NCCOCCOCCOCCOCCOCCOCCOCCOCCOCCOCCOCCOCCOCCOCCOCCOCCOCCOCCOCCOCCOCCOCCOCCOCCOCCOCCOCCOCCOCCOCCOCCOCCOCCOCCOCCOCCOCCOCCOCCOCCOCCOCCOCCOCCOC` the Activity [1] was “inactive”, the Activity [2] was “Active” and the Activity [3] was “Active”. The Activity [4] was “inactive”.
